ChEMBL document CHEMBL2093137, “WHO-TDR NTD Screening”
Values after ≈ are worked out from the molar mass of the structure shown.

Legend:
Plasmodium falciparum K1 = test: WHO-TDR: Malaria; assay type: functional, organism-based, Homo sapiens; conditions: Erythrocyte
In short: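 Values are IC50 figures for antiplasmodial potency. They come from a whole-organism screen of 10,000 diverse Life Chemicals compounds against Plasmodium falciparum K1 growing inside human red blood cells, run by previously published standard procedures.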

[1] = WHO-TDR: Cytotoxicity; assay type: toxicity, cell-based; conditions: human, MRC5 cells
Onchocerca ochengi [2] = test: (§1) WHO-TDR: Onchocerciasis; assay type: functional; parameters: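 at 12.5 µM on microfilariae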
In short: (§2)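 Values are reported as percent inhibition and as IC50. They come from a whole-organism screen of a 10,000-compound diverse Life Chemicals library against microfilariae of Onchocerca ochengi or Onchocerca lienalis. The screen followed previously published standard procedures, with reference drugs as positive controls.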

[3] = test system: Trypanosoma brucei brucei; test: WHO-TDR: Human African Trypanosomiasis (HAT); assay type: functional, organism-based; conditions: Squib-427
In short: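 Values are IC50 figures for antiparasitic potency. They come from a whole-organism screen of 10,000 diverse Life Chemicals compounds against bloodstream-form Trypanosoma brucei (Squib 427 strain).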

Schistosoma mansoni = test: WHO-TDR: Schistosomiasis; assay type: functional; parameters: concentration or dose not given beside the values
In short: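 Values are reported as percent inhibition and IC50. They come from a whole-organism screen of a 10,000-compound diverse Life Chemicals library against larval and/or adult worms of Schistosoma mansoni, Puerto Rican strain. The library had been filtered for drug-likeness and reactive groups.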

Onchocerca ochengi [4] = test: as §1; assay type: functional; parameters: concentration or dose not given beside the values; in short: as §2; remark: listed apart in the source
Leishmania infantum = test: WHO-TDR: Leishmaniasis; assay type: functional, organism-based, Mus musculus; conditions: Macrophage
In short: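 Values are IC50 figures for antiparasitic potency. They come from a whole-organism screen of a 10,000-compound diverse Life Chemicals library against Leishmania infantum MHOM/MA(BE)/67 amastigotes inside murine peritoneal macrophage host cells.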

Trypanosoma cruzi = test: WHO-TDR: Chagas disease; assay type: functional, organism-based, Homo sapiens; conditions: MRC5
In short: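 A diverse library of 10,000 compounds from Life Chemicals, filtered for drug-likeness and reactive groups, was screened against intracellular amastigotes of Trypanosoma cruzi Tulahuen CL2 beta-galactosidase strain. The parasites were grown in MRC-5SV2 human lung fibroblast host cells, and a reference drug served as positive control under previously published standard procedures. Antiparasitic potency is given as IC50.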

SMILES	IC50 (Plasmodium falciparum K1)	IC50 [1]	% Inhibition (Onchocerca ochengi [2])	IC50 [3]	% Inhibition (Schistosoma mansoni)	% Inhibition (Onchocerca ochengi [4])	IC50 (Leishmania infantum)	IC50 (Trypanosoma cruzi)
O=C(CSc1ncc(-c2ccccc2)[nH]1)N1CCCc2ccccc21	> 10.5 µg/mL	> 10.5 µg/mL	0%	> 10.5 µg/mL	0%	100%	> 10.5 µg/mL	> 10.5 µg/mL
O=C(CSc1ncc(-c2ccccc2)[nH]1)Nc1cc(C(F)(F)F)ccc1Cl	> 12.4 µg/mL	> 12.4 µg/mL	0%	> 12.4 µg/mL	0%	100%	> 12.4 µg/mL	> 12.4 µg/mL
O=C(CSc1nc(CC(=O)N2CCN(c3ccccc3F)CC2)cs1)Nc1ccc(F)cc1	> 14.7 µg/mL	> 14.7 µg/mL	0%	> 14.7 µg/mL	0%	100%	> 14.7 µg/mL	> 14.7 µg/mL
CC1Cc2ccccc2N1C(=O)Cc1csc(SCC(=O)Nc2ccc(F)cc2)n1 (stereo not drawn)	> 13.2 µg/mL	> 13.2 µg/mL	0%	> 13.2 µg/mL	0%	100%	> 13.2 µg/mL	4.42 µg/mL (≈ 10 µM)
COc1cc(CSc2nc(CC(=O)NCc3ccco3)cs2)cc(OC)c1	> 12.1 µg/mL	7.55 µg/mL (≈ 18.7 µM)	0%	> 1.21 µg/mL	0%	100%	> 12.1 µg/mL	2.99 µg/mL (≈ 7.4 µM)
O=C(Cc1csc(SCc2ccc(Cl)cc2)n1)NCCC1=CCCCC1	> 12.2 µg/mL	> 12.2 µg/mL	0%	3.86 µg/mL (≈ 9.49 µM)	0%	100%	> 12.2 µg/mL	3.58 µg/mL (≈ 8.8 µM)
COc1ccc(CCNC(=O)Cc2csc(SCc3ccc(C)cc3)n2)cc1OC	> 13.3 µg/mL	> 13.3 µg/mL	0%	> 13.3 µg/mL	0%	100%	> 13.3 µg/mL	4.01 µg/mL (≈ 9.07 µM)
CSc1nc(NC(C)C)c2cnn(CCNC(=O)C34CC5CC(CC(C5)C3)C4)c2n1	> 12.9 µg/mL	> 12.9 µg/mL	0%	4.07 µg/mL (≈ 9.49 µM)	0%	100%	> 12.9 µg/mL	4.17 µg/mL (≈ 9.73 µM)
CSc1nc(NC(C)C)c2cnn(CCNC(=O)COc3ccc(Cl)cc3)c2n1	> 13 µg/mL	> 13 µg/mL	0%	4.13 µg/mL (≈ 9.49 µM)	0%	100%	> 13 µg/mL	4.18 µg/mL (≈ 9.62 µM)
O=C(NCCn1nc(-c2ccco2)ccc1=O)C1c2ccccc2Oc2ccccc21	> 12.4 µg/mL	> 12.4 µg/mL	0%	> 12.4 µg/mL	0%	0%	1.84 µg/mL (≈ 4.46 µM)	> 12.4 µg/mL
O=C(CN1CCC(C(=O)Nc2ccc(Oc3ccccc3)cc2)CC1)Nc1ccc(F)cc1	> 13.4 µg/mL	> 13.4 µg/mL	0%	> 13.4 µg/mL	0%	0%	0.695 µg/mL (≈ 1.55 µM)	> 13.4 µg/mL
Cc1ccc(NC(=O)CN2CCC(C(=O)NCCc3c[nH]c4ccccc34)CC2)c(C)c1	> 13 µg/mL	> 13 µg/mL	0%	> 13 µg/mL	0%	100%	> 13 µg/mL	4.92 µg/mL (≈ 11.4 µM)
COc1ccccc1N1CCN(c2nc(Nc3ccc(C)cc3)c3nccnc3n2)CC1	2.66 µg/mL (≈ 6.23 µM)	4.5 µg/mL (≈ 10.5 µM)	0%	4.1 µg/mL (≈ 9.6 µM)	25%	100%	4.15 µg/mL (≈ 9.71 µM)	3.44 µg/mL (≈ 8.05 µM)
CCC(CO)Nc1nc(Nc2ccc(C)c(C)c2)c2nccnc2n1 (stereo not drawn)	> 10.2 µg/mL	> 10.2 µg/mL	0%	3.66 µg/mL (≈ 10.8 µM)	0%	100%	> 10.2 µg/mL	> 10.2 µg/mL
COc1ccc(N2CCN(C(=O)c3csc(NC(=O)c4ccccc4)n3)CC2)cc1	> 12.7 µg/mL	> 12.7 µg/mL	0%	> 12.7 µg/mL	0%	100%	6.56 µg/mL (≈ 15.5 µM)	> 12.7 µg/mL
NC(=O)c1csc(NC(=O)C2(c3ccc(Cl)cc3)CCCC2)n1	> 10.5 µg/mL	> 10.5 µg/mL	0%	3.72 µg/mL (≈ 10.6 µM)	0%	100%	> 10.5 µg/mL	> 10.5 µg/mL

SMILES	IC50 (Plasmodium falciparum K1)	IC50 [1]	% Inhibition (Onchocerca ochengi [2])	IC50 [3]	% Inhibition (Schistosoma mansoni)	% Inhibition (Onchocerca ochengi [4])	IC50 (Leishmania infantum)	IC50 (Trypanosoma cruzi)
O=C(NC1CCCC1)c1csc(NC(=O)c2cccs2)n1	> 9.64 µg/mL	> 9.64 µg/mL	0%	> 9.64 µg/mL	0%	100%	> 9.64 µg/mL	> 9.64 µg/mL
Cc1[nH]c2ccccc2c1S(=O)(=O)CCNC(=O)Nc1ccc(C(F)(F)F)cc1	> 12.8 µg/mL	> 12.8 µg/mL	0%	> 12.8 µg/mL	0%	100%	> 12.8 µg/mL	> 12.8 µg/mL
Cc1c(S(=O)(=O)CCNC(=O)NC2CCCCC2)c2ccccc2n1Cc1ccc(F)cc1	> 14.1 µg/mL	> 14.1 µg/mL	0%	> 14.1 µg/mL	0%	100%	> 14.1 µg/mL	> 14.1 µg/mL
CCOc1ccc(N2CC(CNS(=O)(=O)c3c(C)cc(C)cc3C)CC2=O)cc1 (stereo not drawn)	> 12.5 µg/mL	> 12.5 µg/mL	0%	> 12.5 µg/mL	0%	100%	> 12.5 µg/mL	> 12.5 µg/mL
CCOc1ccc(N2CC(CNS(=O)(=O)c3cccc(C(F)(F)F)c3)CC2=O)cc1 (stereo not drawn)	> 13.3 µg/mL	> 13.3 µg/mL	0%	> 13.3 µg/mL	0%	100%	> 13.3 µg/mL	> 13.3 µg/mL
O=C1CC(CNS(=O)(=O)c2ccccc2F)CN1c1ccc(Cl)cc1 (stereo not drawn)	> 11.5 µg/mL	> 11.5 µg/mL	0%	> 11.5 µg/mL	0%	100%	> 11.5 µg/mL	> 11.5 µg/mL
O=C1CC(CNS(=O)(=O)c2ccccc2C(F)(F)F)CN1c1ccc(Cl)cc1 (stereo not drawn)	> 13 µg/mL	> 13 µg/mL	0%	4.25 µg/mL (≈ 9.83 µM)	0%	100%	> 13 µg/mL	4.11 µg/mL (≈ 9.49 µM)
O=C(NCC1CC(=O)N(c2ccc(Cl)cc2)C1)NC1CCCCC1 (stereo not drawn)	> 10.5 µg/mL	> 10.5 µg/mL	100%	> 10.5 µg/mL	0%	0%	> 10.5 µg/mL	> 10.5 µg/mL
O=C(NCC1CC(=O)N(c2ccc(Cl)cc2)C1)Nc1ccccc1F (stereo not drawn)	> 10.9 µg/mL	> 10.9 µg/mL	0%	> 10.9 µg/mL	0%	100%	> 10.9 µg/mL	> 10.9 µg/mL
COc1ccc(CCNC(=O)NCC2CC(=O)N(c3ccc(Cl)cc3)C2)cc1 (stereo not drawn)	> 12.1 µg/mL	> 12.1 µg/mL	75%	> 12.1 µg/mL	0%	100%	> 12.1 µg/mL	6.28 µg/mL (≈ 15.6 µM)
CCCOc1nn(CCC)cc1C(=O)N1CCN(c2ccccc2Cl)CC1	> 11.7 µg/mL	> 11.7 µg/mL	0%	3.89 µg/mL (≈ 9.95 µM)	0%	100%	> 11.7 µg/mL	3.06 µg/mL (≈ 7.83 µM)
O=C(NCc1cccs1)c1cn(Cc2ccccc2)nc1OCc1ccccc1	6.04 µg/mL (≈ 15 µM)	2.72 µg/mL (≈ 6.74 µM)	0%	4.85 µg/mL (≈ 12 µM)	0%	100%	> 12.1 µg/mL	2.09 µg/mL (≈ 5.18 µM)
Cc1ccc(C)c(C(=O)Nc2ccc3c(c2)CCC(=O)N3Cc2ccccc2)c1	> 11.5 µg/mL	> 11.5 µg/mL	0%	0.416 µg/mL (≈ 1.08 µM)	0%	75%	> 11.5 µg/mL	> 11.5 µg/mL
CC(C)CCN1C(=O)CCc2cc(NC(=O)COc3ccc(Cl)cc3)ccc21	7.34 µg/mL (≈ 18.3 µM)	> 12 µg/mL	0%	3.89 µg/mL (≈ 9.71 µM)	0%	100%	> 12 µg/mL	3.45 µg/mL (≈ 8.61 µM)
CC(C)CCN1C(=O)CCc2cc(NC(=O)c3cccc(Br)c3)ccc21	> 12.5 µg/mL	> 12.5 µg/mL	0%	3.5 µg/mL (≈ 8.42 µM)	0%	100%	> 12.5 µg/mL	3.35 µg/mL (≈ 8.08 µM)
